Only some compounds are listed: those with a hit (about 1.4% of all), similar ones and a draw of the others.
FXIa inh 1536 – blocks human coagulation factor XIa protease activity; P03951; purified FXIa, Boc-Glu-Ala-Arg-AMC fluorogenic substrate; actives 0.14% (n = 220,000); inhibition, % at 5 µM;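 active = inhibition of at least 40%; inactive = inhibition below 40%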;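 also: fluorescence of freed AMC excited at 355 nm; 0% = enzyme without compound and 100% = no enzyme blank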
thrombin 1536 – inhibitors of human thrombin. inhibition, % at 5 µM. AID 1046. alpha-thrombin, Boc-VPR-AMC fluorogenic substrate cleavage. actives 0.26% (n = 220,000);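 active = inhibition at or above 40%; inactive = inhibition below 40%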;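 also: 0% = enzyme with no compound and 100% = wells without enzyme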
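Material: human alpha-thrombin protein. Incubation: reaction at ambient temperature. Technique: fluorescence of released AMC, ex 355 nm, em 460 nm. Control set: no-compound enzyme wells and no-enzyme blanks. Also added: Boc-VPR-AMC substrate, 15 µM final. Buffer or medium: pH 7.5 Tris (50 mM) with NaCl 150 mM, Tween 20 0.05%.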
Rce1 inhib – inhibitors of yeast Ras-converting enzyme; yeast membranes, quenched prenylated peptide cleavage fluorescence; calls only; AID 2563; actives 0.27% (n = 290,000);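 active = fall in fluorescence gain of 50% or more versus controls, with final raw signal at or below 3038400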;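 also: plate controls were neutral control wells for no effect and wells lacking membranes for full effect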
Target sequence (Q03530 whole entry, looked up): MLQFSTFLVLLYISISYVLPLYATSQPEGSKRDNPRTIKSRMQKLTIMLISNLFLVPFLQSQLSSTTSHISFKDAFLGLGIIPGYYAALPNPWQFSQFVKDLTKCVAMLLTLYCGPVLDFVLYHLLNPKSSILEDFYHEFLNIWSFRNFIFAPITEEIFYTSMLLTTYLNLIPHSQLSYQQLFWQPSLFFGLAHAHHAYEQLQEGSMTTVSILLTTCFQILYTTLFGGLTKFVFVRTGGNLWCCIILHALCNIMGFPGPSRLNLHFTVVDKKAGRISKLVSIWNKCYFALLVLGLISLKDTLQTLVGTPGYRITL
hK5 inh – blocks human kallikrein 5 protease activity. Q9Y337. recombinant hK5, fluorogenic AMC substrate cleavage. inhibition, % at 5 µM. actives 0.59% (n = 210,000). AID 873;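 active = inhibition of 40% or more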;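 also: 0% = enzyme controls without compound and 100% = no-enzyme blanks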
CTSL1 counter – blocks F. hepatica cathepsin L1 in PFM18AAP counter-screen | recombinant F. hepatica cathepsin L1, Z-Leu-Arg-MCA fluorescence | inhibition, % at 5.96 µM | actives 0.49% (n = 300,000);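 active = inhibition above the mean of all tested compounds plus 3 SD, set per screening campaign, cut at about 17% in these data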;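 also: 0% = plate median of test compound wells and 100% = 1 µM Z-Phe-Ala-diazomethylketone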
FXIIa inh – blocks human coagulation factor XIIa protease activity; actives 0.3% (n = 220,000); P00748; AID 800; purified FXIIa, Boc-QGR-AMC fluorogenic substrate, 2 h; inhibition, % at 5 µM; in the data active = inhibition above about 40%;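 also: 0% = enzyme with no compound and 100% = blank without enzyme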
Starred values were filed as active, the others as inactive; i = inactive; . = not tested or not shown; + = active, no number.

SMILES	FXIa inh 1536	thrombin 1536	Rce1 inhib	hK5 inh	CTSL1 counter	FXIIa inh
CCOC(=O)c1c(-c2ccc(-c3ccccc3)cc2)csc1NC(=O)c1cccc(N2C(=O)CCC2=O)c1	4	-6	i	-7	0	7
CC(/C=C/c1ccc(N(C)C)cc1)=N\N=C(/N)SC1CC(=O)N(c2ccc(C(=O)O)cc2)C1=O (stereo unspecified)	-9	-5	i	-23	22*	8
Cc1ccc(-c2ccc(=O)n(CC(=O)NCCC(C)C)n2)cc1	.	.	i	.	1	.
Cc1cc(Cl)c2oc(C(=O)N3CCN(c4cccc(C)n4)CC3)c(C)c2c1	.	.	i	.	1	.
COc1ccc(C)cc1NC(=O)C1CCCN(S(=O)(=O)c2cccc3cccnc23)C1 (stereo unspecified)	.	.	i	.	0	.
COc1ccc(C2C(C(=O)Nc3ccccc3OC)=C(C)Nc3ncnn32)cc1 (stereo unspecified)	20	25	i	45*	8	107*
Cc1ccc(Sc2cc(Cl)nc(N)n2)cc1	10	23	i	77*	0	20
CCOC(=O)Cc1nn(Cc2ccccc2)c(=O)c2ccccc12	-4	-7	i	-1	2	5
Cc1cccc(NS(=O)(=O)c2cc(C(=O)N3CCc4ccccc4C3)ccc2Cl)c1C	19	35	i	39	0	31
O=C(NC(=S)N1CCCCCC1)c1ccccc1Cl	-3	-3	i	-5	-2	5
C#C[C@]1(OC(C)=O)CCC2C3CCC4=CC(=O)CC[C@@H]4C3CC[C@@]21C (stereo partly specified)	.	.	i	.	-2	.
O=C1OC(Nc2cc(Br)cc3cccnc23)c2ccccc21 (stereo unspecified)	-14	-5	i	-7	98*	1
CCn1cc(C(=O)NCc2ccc3c(c2)OCO3)c(=O)c2cc(S(=O)(=O)N3CCOCC3)ccc21	-13	93*	i	-8	7	-4
O=C1NC(=Nc2cccc(O)c2)S/C1=C\c1cccnc1	29	23	i	66*	1	19
CC(C)N1CCN(Cc2nc(-c3ccccc3)cs2)CC1CCO (stereo unspecified)	5	3	i	.	20*	12
Cc1cc(S(=O)(=O)ON2C(=O)c3ccccc3C2=O)ccc1F	.	.	i	.	4	.
Cc1nc2c(-c3ccc(Cl)cc3)cnn2c(N)c1-c1ccc(F)cc1	.	.	i	.	1	.
O=C(/C=C/C=C/c1ccccc1)CC1(O)C(=O)N(CCc2ccccc2)c2ccccc21 (stereo unspecified)	-11	-12	i	-7	18*	9
CCOC(=O)[C@H]1[C@H]2COc3ccc(C)cc3[C@@H]2N2C(=O)c3cc(Cl)ccc3NC(=O)[C@@]12C	.	.	.	.	-2	.
O=C(c1ccc(COc2ccccc2Br)o1)N1CCN(c2ccccn2)CC1	8	12	i	50*	1	16
COc1ccc(C(C#N)N2N=C(C)CC2c2ccccc2)cc1 (stereo unspecified)	.	.	i	.	3	.
CCOC(=O)Cc1nn(Cc2ccc(Cl)cc2)c(=O)c2ccccc12	-2	-8	i	-3	18*	7
CCn1ncc(Br)c1C(=O)Nc1cc([N+](=O)[O-])ccc1C	19	54*	i	3	0	23
N#CCCn1cc(/C=N/NC(N)=S)c(-c2ccc(-c3ccccc3)cc2)n1	-2	6	i	-1	29*	1
CCN(Cc1ccccc1)c1ccc(/C=N/N=C(N)N)cc1	7	0	+	-12	6	9
SMILES	FXIa inh 1536	thrombin 1536	Rce1 inhib	hK5 inh	CTSL1 counter	FXIIa inh
O=C(NC(Cc1c[nH]c2ccccc12)c1nnc2n1CCCCC2)c1ccc(Cl)cc1 (stereo unspecified)	-1	14	i	48*	2	23
COc1cc(CCC(=O)Nc2cccc(C(F)(F)F)c2)cc(OC)c1OC	4	41*	i	10	-1	2
CCS(=O)(=O)c1nc(S(=O)(=O)c2ccc(Cl)cc2)c(NCCCN2CCOCC2)s1	.	.	i	.	3	.
Cc1ccc(C)c(-c2nc3cc(N)ccc3o2)c1	18	-2	i	-35	1	41*
Cc1cc(C(=O)COC(=O)c2ccc[nH]c2=O)c(C)n1CCc1ccc(F)cc1	24	.	i	44*	-4	29
CCC(=O)NC(=S)Nc1cccc(NC(=O)c2ccccc2)c1	35	40*	i	21	2	35
COc1ccc(CNC(=O)C2CCCN2)cc1OC (stereo unspecified)	-5	-11	i	-4	3	4

From PubChem BioAssay
